# TRPC4 PAM: allosterically enhances the mouse TRPC4 cation channel; HEK293 TRPC4beta/mu-opioid, DAMGO EC20, Fluo-4 Ca2+ flux; stronger effect = higher value; B-score at 10 µM; 0.42% of 310,000 active; AID 2227;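 active means B-score of calcium response area above 5 SD of library B-scores, with initial fluorescence ratio within 5 SD of library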;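 further: B-score of integrated fluorescence ratio over time as area under calcium response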
# TRPC6 inh: inhibitors of mouse TRPC6 channel | Q61143 | HEK293-TRPC6, membrane potential dye, ACh-evoked depolarization; stronger effect = lower value | B-score at 10 µM | 1.1% of 310,000 active;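 active means B-score under library mean minus 3 SD, initial fluorescence not abnormally high, positive integrated signal ratio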;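 further: B-score derived from integrated fluorescence ratio over the kinetic read; more negative B-score means stronger inhibition of depolarization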
# Target sequence (Q61143 whole entry, looked up): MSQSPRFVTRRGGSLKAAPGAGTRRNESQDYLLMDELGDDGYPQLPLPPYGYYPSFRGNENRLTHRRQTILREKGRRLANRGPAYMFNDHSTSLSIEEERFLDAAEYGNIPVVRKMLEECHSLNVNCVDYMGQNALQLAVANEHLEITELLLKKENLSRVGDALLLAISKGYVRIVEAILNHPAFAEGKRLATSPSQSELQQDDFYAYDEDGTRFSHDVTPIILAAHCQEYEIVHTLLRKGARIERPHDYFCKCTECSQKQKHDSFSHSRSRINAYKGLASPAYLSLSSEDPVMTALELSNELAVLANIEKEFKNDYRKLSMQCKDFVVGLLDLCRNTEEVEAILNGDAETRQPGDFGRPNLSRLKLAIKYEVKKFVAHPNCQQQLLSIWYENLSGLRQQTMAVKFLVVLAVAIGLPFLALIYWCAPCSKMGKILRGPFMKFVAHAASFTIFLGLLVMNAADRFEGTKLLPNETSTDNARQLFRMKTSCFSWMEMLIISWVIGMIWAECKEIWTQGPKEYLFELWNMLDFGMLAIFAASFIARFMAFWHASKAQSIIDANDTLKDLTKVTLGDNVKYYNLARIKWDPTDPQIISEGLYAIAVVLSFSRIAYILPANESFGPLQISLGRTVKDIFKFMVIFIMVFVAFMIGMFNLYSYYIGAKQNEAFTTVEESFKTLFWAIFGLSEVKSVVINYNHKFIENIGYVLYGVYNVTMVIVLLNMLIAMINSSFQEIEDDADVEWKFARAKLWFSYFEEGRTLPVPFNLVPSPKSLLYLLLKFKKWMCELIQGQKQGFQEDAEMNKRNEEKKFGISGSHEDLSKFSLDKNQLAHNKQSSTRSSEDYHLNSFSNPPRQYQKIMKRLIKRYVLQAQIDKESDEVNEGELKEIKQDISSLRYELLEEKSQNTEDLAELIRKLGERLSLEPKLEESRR
# TRPC4 agonist: activators of mouse TRPC4 channel | Q9QUQ5 | AID 2237 | B-score at 10 µM | HEK293 TRPC4beta/mu-opioid, Fluo4 calcium fluorescence; stronger effect = higher value | 0.49% of 310,000 active;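 active means B-score above 5 SD of library B-scores, and initial fluorescence ratio not above library mean plus 5 SD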;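 further: positive B-score marks a calcium rise read as TRPC4 activation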
#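 Material: TRPC4beta and mu-opioid receptor HEK293 stable cells | Incubation: 45 min room-temperature Fluo4 loading, 110 s read | Detection: Kinetic Fluo4 calcium fluorescence | Measure: Integrated baseline-normalised fluorescence ratio, converted to per-well B score | Benchmarks: Low control buffer alone, high control maximal DAMGO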
# TRPC4 inh: blocks the mouse TRPC4 cation channel; B-score at 10 µM; Q9QUQ5; 0.39% of 300,000 active; HEK293 TRPC4beta/mu-opioid, DAMGO-evoked Fluo4 calcium flux; stronger effect = lower value;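 active means B-score over 3 SD under the library average, no early fluorescence shift, positive overall ratio signal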
#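 Assay system: HEK293 cells with stable TRPC4beta plus mu-opioid receptor expression; Probe or stimulus: DAMGO in two steps, submaximal then maximal; Dosing: single-point compound dosing; Measured by: Fluo4 calcium-dye fluorescence, kinetic read; Read-out basis: B score from integrated Fluo4 fluorescence ratio.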
# TRPC6 act: mouse TRPC6 channel activation | 0.13% of 310,000 active | HEK293-TRPC6 membrane potential dye fluorescence; stronger effect = higher value | Q61143 | B-score at 10 µM;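 active means B-score of the integrated fluorescence ratio above library mean plus 3 SD, and starting fluorescence ratio within library mean plus 5 SD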;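 further: higher score means more depolarization so channel activation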
# TRPC4 sel inh 2: mouse TRPC4 off-target activity of TRPC6 inhibitors, second screen. inhibition, % at 10 µM. 42% of 920 active. HEK293 TRPC4/MOR, membrane potential dye fluorescence; channel activated by saturating DAMGO dose. AID 2776. shares compounds with TRPC6 inh;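 active means compounds whose fluorescence signal differed from control wells by over 3 SD, either direction, in both duplicate plates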
# TRPC4 spec: mouse TRPC4 off-target activity of TRPC6 inhibitors | 61% of 920 active | AID 2777 | HEK293 TRPC4/mu-opioid, membrane potential fluorescence | activity change, negative = inhibition, % at 10 µM | shares compounds with TRPC6 inh;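 active means rise or fall in signal beyond 3 SD of buffer-only wells in both replicate plates, either sign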;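 further: integrated kinetic ratio of fluorescence range over baseline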
# HEK293 MPD ctr 2-1: second counter-screen for TRPC6 inhibitors: parental HEK293 cells; shares compounds with TRPC6 inh; parental HEK293 membrane potential dye fluorescence; maximal acetylcholine challenge after compound addition; signal change vs control, % at 10 µM; 31% of 920 active;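 active means membrane potential signal moving either way by over 3 SD of the maximum-effect control, in both duplicate plates, meaning non-specific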
# HEK293 MPD ctr-1: checks TRPC6 inhibitor effects in parental HEK293 cells. shares compounds with TRPC6 inh. parental HEK293 membrane potential dye fluorescence. membrane potential signal change, % at 10 µM. 60% of 920 active. AID 2780;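 active means membrane potential signal shifting up or down by more than 3 SD of buffer-only wells, on both duplicate plates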
# HEK293 MPD ctr-2: counter-screen for TRPC6 modulators: effect in parental HEK293 cells; shares compounds with TRPC6 inh; membrane potential signal change, % at 10 µM; AID 488924; 51% of 2,400 active; membrane potential dye fluorescence;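 active means membrane potential signal moves up or down beyond 5 SD from buffer-only wells, on both duplicate plates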
# HEK293 MPD ctr 2-2: second counter-screen for TRPC6 modulators: effect in parental HEK293 cells | shares compounds with TRPC6 inh | membrane potential dye fluorescence; after compound, maximal acetylcholine stimulation | inhibition, % at 10 µM | 14% of 2,400 active;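 active means membrane potential signal drops by more than 5 SD from the mean control signal, in both duplicate plates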;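 further: plate controls were acetylcholine ECmax control wells for no effect and buffer only wells for full effect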
# TRPC4/MOR mod: mouse TRPC4 off-target activity of TRPC6 modulators; shares compounds with TRPC6 inh; HEK293 TRPC4/mu-opioid, membrane potential fluorescence; percent change from control (negative = decrease, positive = increase), % at 10 µM; 69% of 2,400 active;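 active means membrane potential signal moved up or down beyond 5 SD of buffer control wells, in both duplicate plates, actives on both sides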;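 further: plate controls were assay buffer wells for no effect and DAMGO maximal-effect wells for full effect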
# TRPC4/MOR inh 2: second selectivity test of TRPC6 modulators against mouse TRPC4; AID 488928; shares compounds with TRPC6 inh; 55% of 2,400 active; inhibition, % at 10 µM; HEK293 TRPC4/mu-opioid, membrane potential dye fluorescence; stimulated with maximal-effect DAMGO;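 active means drop in membrane potential signal beyond 5 SD of the control wells in both duplicate plates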;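 further: TRPC4 counter screen for TRPC6 hits run under conditions tuned for TRPC6 not TRPC4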
# TRPC6 block conf: mouse TRPC6 inhibitor confirmation; shares compounds with TRPC6 inh; HEK293-TRPC6, membrane potential dye, ACh-evoked depolarization; inhibition, % at 10 µM; 43% of 3,300 active; AID 488960;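 active means fluorescence ratio falls more than 5 SD below the full-stimulation control mean, in both duplicate runs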;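 further: integrated fluorescence ratio of peak minus minimum over baseline after agonist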
# TRPC6 act confirm: confirmation of mouse TRPC6 activators. shares compounds with TRPC6 inh. HEK293-TRPC6 membrane potential dye fluorescence, FDSS. activation, % at 10 µM. 11% of 2,800 active. AID 488961;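 active means ratio signal rise beyond 5 SD above unstimulated control wells' mean, seen in both duplicate runs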;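 further: plate controls were buffer EC0 wells for no effect and acetylcholine ECmax response for full effect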
# Starred values were filed as active, the others as inactive; i = inactive; . = no result given; + = active, no number. Compounds with a hit are over-represented: about 2.3% of the library has one in this group of screens.
SMILES,TRPC4 PAM,TRPC6 inh,TRPC4 agonist,TRPC4 inh,TRPC6 act,HEK293 MPD ctr-2,HEK293 MPD ctr 2-2,TRPC4/MOR mod,TRPC4/MOR inh 2,TRPC6 block conf,TRPC6 act confirm,others
COc1ccc2c(c1)c(C(=O)CN1CCc3ccccc3C1)c(C)n2C,i,-6.45*,i,i,i,-88.5%*,i,-16.5%*,59.0%*,43.5%*,i,
CCCOc1ccc(-c2c(C(=O)N/N=C/c3cccs3)nnn2-c2nonc2N)cc1,i,i,i,i,i,.,.,.,.,.,.,
CCOC(=O)N1CCN(C(=O)c2cccc(NS(=O)(=O)c3ccc(F)c(F)c3)c2)CC1,i,i,i,i,i,.,.,.,.,.,.,
COc1ccc(Br)c(C(=O)NCC2CCCCC2)c1,i,-5.16*,i,i,i,i,i,44.5%*,53.5%*,i,.,
COc1ccc(-n2c(-c3ccc(Br)cc3)c[n+]3c2SC(C)C3)cc1 (stereo not given),i,-5.91*,i,i,i,-142.5%*,79.5%*,-21.0%*,42.0%*,47.5%*,i,
Cc1cc(N2CCN(S(=O)(=O)c3ccccc3)CC2)c2ccccc2n1,i,-8.9*,i,i,i,-187.0%*,i,-31.0%*,68.5%*,48.0%*,i,
CN(c1cccc(NS(=O)(=O)c2cccs2)c1)S(C)(=O)=O,i,-6.1*,i,i,i,i,i,i,i,i,i,
Cc1cccc(Nc2cc(C)nc3ccccc23)c1,i,-6.03*,i,i,i,-139.5%*,59.5%*,-26.0%*,73.0%*,66.0%*,i,
CCOC(=O)C1Cc2c([nH]c3ccccc23)CN1 (stereo not given),i,-8.64*,i,i,i,.,.,.,.,i,i,TRPC4 sel inh 2=i;TRPC4 spec=i;HEK293 MPD ctr 2-1=i;HEK293 MPD ctr-1=-0.1%*
CCN1C(=NCCc2ccccn2)N[C@@H](c2cccc(F)c2)C(C(=O)OC)=C1C,i,i,i,i,i,.,.,.,.,.,.,
CSc1nc(NCC(C)C)c2c3c(sc2n1)CN(C)CC3,i,i,i,i,i,.,.,.,.,.,.,
COc1cc(OC)c(/C=N/n2c(C)nnc2C)c(OC)c1,i,i,i,i,i,.,.,.,.,.,.,
Cc1ccc(C)c(N2CCN(C(=O)CCCOc3cc(=O)n(C)c4ccccc34)CC2)c1,i,-6.23*,i,i,i,139.0%*,i,30.5%*,i,55.0%*,.,
CCOC(=O)c1c(-c2ccccc2)csc1NC(=O)/C(C#N)=C/c1ccc(O)c(OC)c1,i,i,i,i,35.3*,438.0%*,i,91.5%*,i,i,129.0%*,
CCOC(=O)c1c(C)cc(C)n2c1nc1ccccc12,i,-8.14*,i,i,i,.,.,.,.,i,i,TRPC4 sel inh 2=i;TRPC4 spec=-20.8%*;HEK293 MPD ctr 2-1=i;HEK293 MPD ctr-1=-249.5%*
CCC(C)N(C(=O)c1csnn1)C(C(=O)NC1CCCC1)c1c(F)cccc1Cl (stereo not given),i,i,i,i,i,.,.,.,.,.,.,
COc1ccc(C(=O)N/N=C/c2sc3ccccc3c2O)cc1,i,i,i,i,12.1*,+,+,112.5%*,39.5%*,.,197.5%*,
CCn1c(=S)sc2c(=O)n(CC(=O)Nc3ccccc3C(F)(F)F)c(C)nc21,i,i,i,i,i,.,.,.,.,.,.,
COc1ccc(COC(=O)CCS(=O)(=O)c2ccc(C)cc2)cc1F,i,i,i,i,i,.,.,.,.,.,.,
Cc1cc(NC(=O)CCC(=O)N(CC(=O)NC2CCCC2)c2ccc(Cl)c(Cl)c2)no1,i,i,i,i,i,.,.,.,.,.,.,
Cc1[nH]c2c(C)cccc2c1CCNS(=O)(=O)c1cccc([N+](=O)[O-])c1,i,-8.69*,i,i,i,-100.5%*,i,-26.0%*,31.5%*,i,i,
N=c1c(C(=O)NCc2ccco2)cc2c(=O)n3ccccc3nc2n1CC1CCCO1 (stereo not given),i,i,i,i,i,.,.,.,.,.,.,
O=C(NC1CCCc2c1cnn2-c1ccc(F)cc1F)c1ccccc1N1CCOCC1 (stereo not given),i,i,i,i,i,.,.,.,.,.,.,
CCOc1cc(/C=N/NC(=O)c2ccccn2)ccc1OC(=O)c1ccc(F)cc1,i,-5.33*,i,i,i,i,i,i,i,i,i,
O=C1OC/C(=C(/O)c2ccc(Cl)cc2)C1=O,i,i,i,i,i,.,.,.,.,.,.,
CCOc1ccc(S(=O)(=O)N2CCN(C(=O)c3ccccc3Cc3ccccc3)CC2)cc1,i,i,i,i,i,.,.,.,.,.,.,
Cc1cccc(N2CCN(C(=O)CN3CCOc4ccccc43)CC2C)c1 (stereo not given),i,i,i,i,i,.,.,.,.,.,.,
CC(C)(C)c1ccc(OC(=O)CN2C(=O)C3C4CCC(C4)C3C2=O)cc1 (stereo not given),i,-5.86*,i,i,i,i,i,i,i,i,i,
CCN(Cc1ccncc1)C(=O)C(CO)c1ccccc1 (stereo not given),i,-5.66*,i,i,i,i,66.5%*,i,i,81.5%*,i,
